High-throughput results: PubChem, several laboratories
CSN deneddyl inh: inhibitors of CSN-mediated cullin deneddylation, primary screen, biochemical, fluorescence polarization, uHTS; Purified CSN, SCF-Nedd8-OG deneddylation; AID 651999, 2013; 0.38% of 360,000 active; inhibition, % at 12.5 µM;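 active = pattern-corrected inhibition above about 35%, with an unprinted fluorescence ratio check between 0.5 and 1.5, limit read from the data, passing the limit was not always enough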;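 also: 0% = enzyme with substrate and 100% = substrate without enzyme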
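Test system: Human Csn5 produced in HEK293T cells | Compound: 12.5 µM single point | Times: 90 min, room temperature | Signal: Fluorescence polarization readout | Read-out basis: % inhibition of substrate cleavage by Csn5 | Controls: no-enzyme wells high, enzyme-with-substrate wells low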
NadD block: inhibitors of S. aureus NadD, primary screen, biochemical, colorimetric, uHTS | Nicotinate-nucleotide adenylyltransferase NadD (Staphylococcus aureus N315) | 0.78% of 360,000 active | purified NadD enzyme, colorimetric absorbance read-out | inhibition, % at 20 µM; in the data active = inhibition above about 26%
Rpn11 inh: Rpn11 (PSMD14) deubiquitinase inhibitors, primary screen, biochemical, fluorescence polarization, uHTS | inhibition, % at 20 µM | 26S proteasome non-ATPase regulatory subunit 14 (Homo sapiens), O00487 | human 26S proteasome, Ub4-pepOG fluorescence polarization; 20S core pre-blocked with epoxomicin | 0.59% of 360,000 active;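 active = inhibition at 20 µM, scaled to each plate's controls, above about 33%, limit read from the data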
PP1 inh: PP1-alpha phosphatase inhibitors, primary screen, counter-screen for PP5 inhibitor project, biochemical, fluorescence, OMFP substrate, single point; 0.9% of 320,000 active; purified PP1alpha; AID 2235, 2010; inhibition, % at 6.7 µM;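 active = inhibition above the mean inhibition of all tested compounds plus 3 SD, computed separately for each screening campaign, cut at about 15% in these data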
TPT1 inhibitor: Candida albicans TPT1 enzyme inhibitors, primary screen, biochemical, fluorescence polarization | tRNA 2'-phosphotransferase TPT1 (Candida albicans SC5314) | recombinant caTPT1, FP RNA substrate dephosphorylation | inhibition, % at 5 µM | 0.81% of 300,000 active | AID 1962, 2009;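 active = inhibition above the mean of all tested compounds plus 3 SD, set per screening campaign, cut at about 24% in these data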;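 also: plate controls were DMSO alone for no effect and ferristatin control at 100 nM for full effect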
HNF4A DNA FP: change in binding of human HNF4A to DNA, primary screen, biochemical, fluorescence polarization, FITC-DNA. 0.3% of 360,000 active. activity change, % at 10 µM. AID 1224865, 2016. 1 h; in the data active = activity change above about 30%, passing the limit was not always enough
Rpn11 confirm: Rpn11 (PSMD14) deubiquitinase inhibitors, confirmation, biochemical, fluorescence polarization, single concentration; shares compounds with Rpn11 inh; AID 602318, 2012; inhibition, % at 20 µM; 29% of 1,900 active; purified human 26S proteasome, Ub4-pepOG fluorescence polarization; proteasome pretreated with epoxomicin
MMP-2 inh: MMP-2 enzyme inhibition, confirmation, counter-screen for RPN11 inhibitor project, biochemical, fluorescence, single concentration; 4% of 1,900 active; AID 602330, 2012; shares compounds with Rpn11 inh; inhibition, % at 20 µM; recombinant MMP-2, FRET peptide cleavage fluorescence;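 also: human MMP-2 activated beforehand with APMA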
Thrombin inh: bovine thrombin protease inhibition, confirmation, counter-screen for Rpn11 inhibitor project, biochemical, fluorescence polarization, single concentration | shares compounds with Rpn11 inh | 13% of 1,900 active | bovine thrombin cleavage of Ub4-pepOG | inhibition, % at 20 µM | AID 602333, 2012;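 active = mean inhibition at least 40% at 20 µM, or signal 3 deviations below plate average, so some actives read negative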;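 also: plate controls were thrombin with DMSO for no effect and buffer wells lacking thrombin for full effect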
Target sequence (P00735 whole entry, looked up): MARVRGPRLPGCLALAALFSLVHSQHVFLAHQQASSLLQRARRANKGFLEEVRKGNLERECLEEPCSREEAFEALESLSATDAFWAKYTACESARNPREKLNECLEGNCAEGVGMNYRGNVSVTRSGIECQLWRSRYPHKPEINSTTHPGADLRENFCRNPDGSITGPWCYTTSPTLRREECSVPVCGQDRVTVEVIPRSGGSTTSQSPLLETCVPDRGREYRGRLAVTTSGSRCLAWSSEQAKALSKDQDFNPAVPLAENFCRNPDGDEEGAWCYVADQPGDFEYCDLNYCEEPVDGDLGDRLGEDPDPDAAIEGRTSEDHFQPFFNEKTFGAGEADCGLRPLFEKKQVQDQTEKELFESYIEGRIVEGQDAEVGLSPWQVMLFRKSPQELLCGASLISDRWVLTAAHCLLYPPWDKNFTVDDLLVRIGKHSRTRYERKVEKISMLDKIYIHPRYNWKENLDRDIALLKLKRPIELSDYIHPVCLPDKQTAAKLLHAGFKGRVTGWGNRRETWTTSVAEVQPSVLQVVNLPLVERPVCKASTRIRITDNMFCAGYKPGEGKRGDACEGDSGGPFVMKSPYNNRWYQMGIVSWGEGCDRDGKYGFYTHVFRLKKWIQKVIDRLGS
* hit, by the source's call; i = inactive; / = not tested or not shown; + = active, no number; ! = not active in a repeat. Compounds with a hit are over-represented: about 2.7% of the library has one in this group of screens. Rule as the data show it, unless noted: active = inhibition above about 40%; inactive = the rest.

SMILES | CSN deneddyl inh | NadD block | Rpn11 inh | PP1 inh | TPT1 inhibitor | HNF4A DNA FP | Rpn11 confirm | MMP-2 inh | Thrombin inh
Cc1ccc(N2C(=O)NC(=O)/C(=C/c3ccoc3)C2=O)cc1 | 88.3* | 24.0 | 150.3* | / | / | -28.0 | 144.3* | 32.0 | 23.4
C#CC1(OC(=O)c2ccccc2)CC(C)N(C)CC1C (centres undefined) | 3.1 | 3.2 | -1.9 | / | / | -4.7 | / | / | /
COc1ccccc1-n1c(/C=C/c2ccc(O)cc2)nc2ccccc2c1=O | 12.0 | 8.1 | 28.1 | 5.7 | 6.8 | 7.4 | / | / | /
CCc1ccccc1N1C(=O)CC(=O)NC1=O | 3.6 | 0.8 | 28.4* | -3.4 | 5.9 | 5.6 | -8.0 | -37.0 | 3.7
COc1ccccc1NC(=O)c1cn(CCC#N)nc1-c1ccc(F)cc1 | -3.0 | -1.7 | 3.1 | / | / | -5.0 | / | / | /
COc1ccc(/C=C/C(=O)c2c(O)n(CCC3=CCCCC3)c(=O)[nH]c2=O)cc1OC | 32.9 | 11.2 | 44.4* | -0.6 | 8.8 | 0.1 | + | -61.8 | +
COC(=O)C1=C(c2cc3ccccc3o2)C[C@@H]2CC[C@H]1N2C(=O)N1CCC(O)CC1 | 0.6 | 2.0 | -3.7 | 0.3 | -2.1 | 0.8 | / | / | /
CCC(Oc1cc(Cl)ccc1Cl)C(=O)N1CCC2(CC1)OCCO2 (centres undefined) | 4.1 | 3.0 | -3.3 | -4.5 | -0.4 | -2.6 | / | / | /
O=C(N/N=C/c1c(O)n(CCc2ccccc2)c(=O)[nH]c1=O)c1ccccc1 | 10.4 | 2.6 | 44.7* | -0.1 | 15.4 | 16.7 | 29.9 | -33.9 | -95.8
CCC(CO)(C(=O)OC1C[N+]2(C)CCC1CC2)c1ccccc1 (centres undefined) | 116.5 | 12.4 | -1.7 | -4.7 | 1.6 | 3.7 | / | / | /
O=c1[nH]c(=O)n(Cc2ccco2)c(O)c1C=NCc1ccco1 | 4.3 | 9.5 | -1.6 | 2.4 | 1.4 | -0.5 | / | / | /
O=c1c2ccccc2nc(/C=C/c2ccccc2)n1-c1ccccc1O | -2.6 | -3.0 | -0.5 | 1.6 | -2.3 | 3.8 | / | / | /
O=c1[nH]c2ccccc2n1C1CCN(C(c2nnnn2-c2ccc3c(c2)OCCO3)C2CC2)CC1 (centres undefined) | 0.3 | 6.1 | 10.3 | / | / | 1.3 | / | / | /
CN(C)CCN=Cc1c(O)n(Cc2ccc3c(c2)OCO3)c(=S)[nH]c1=O | -3.7 | -3.2 | 13.0 | 0.2 | -2.4 | 1.0 | / | / | /
CCCCn1nnnc1C(c1cccc2ccccc12)N1CCC2(CC1)C(=O)NCN2c1ccccc1 (centres undefined) | 0.8 | 14.3 | -9.2 | / | / | 5.1 | / | / | /
O=c1[nH]c(=S)n(Cc2ccc(F)cc2)c(O)c1/C=N/N1CCCCCC1 | -5.1 | 1.1 | 57.2* | 0.9 | 8.3 | 34.9 | 22.9 | 25.3 | 13.5
CC(=O)Nc1ccc(S(=O)(=O)N2Cc3cnnn3-c3ccccc3C2C#N)cc1 (centres undefined) | 6.4 | -0.8 | -5.2 | / | / | -1.6 | / | / | /
CCCCCn1c(=O)c(C(=O)Nc2ccccc2)c(O)c2ccccc21 | 0.2 | 3.3 | -5.4 | -4.7 | 1.2 | 1.4 | / | / | /
CC(=O)O[C@H]1CCC2C3CCC4=CC(=O)CCC4=C3C=C[C@@]21C (some centres undefined) | -3.4 | -3.0 | -13.2 | 1.9 | -0.5 | 1.2 | / | / | /
CC(C)C[C@H](NP(=O)(O)O[C@@H]1O[C@@H](C)[C@H](O)[C@@H](O)[C@H]1O)C(=O)N[C@@H](Cc1c[nH]c2ccccc12)C(=O)O | -0.5 | 5.4 | -0.4 | -5.5 | 1.5 | 0.2 | / | / | /
O=c1[nH]c(CN2CC=C(c3ccccc3)CC2)nc2cc(C(F)(F)F)ccc12 | 13.8 | 15.4 | 47.0* | 3.8 | 19.5 | 22.5 | 9.0 | 1.5 | -8.0
COc1ccc(N2C(=O)/C(=C/c3ccc(OC)c(OC)c3)C(=O)NC2=S)cc1 | -3.2 | 6.2 | 52.6* | / | / | -32.4 | 2.0 | 8.4 | 6.6
O=c1[nH]c(=O)n(-c2ccc(F)cc2)c(O)c1C=Nc1ccccc1N1CCCC1 | 16.4 | 5.0 | 61.1* | -2.9 | 1.0 | 58.2* | 15.5 | 28.9 | -51.6
Cn1cccc1/C=C1/C(=O)NC(=O)N(Cc2ccccc2)C1=O | 3.5 | 1.6 | 9.1 | 2.3 | 14.0 | 4.4 | / | / | /
COc1ccc(CCn2c(O)c(C=Nc3ccc(NC(C)=O)cc3)c(=O)[nH]c2=O)cc1OC | 37.6* | 3.4 | 46.1* | -1.2 | 7.2 | 4.8 | 16.2 | i | 0.7
SMILES | CSN deneddyl inh | NadD block | Rpn11 inh | PP1 inh | TPT1 inhibitor | HNF4A DNA FP | Rpn11 confirm | MMP-2 inh | Thrombin inh
CCN(CC)P(=O)(NC(=O)C(Cl)(Cl)Cl)N(CC)CC.[Cl-].[Cl-].[Cl-].[Nd+3] | 104.2*! | 0.5 | 62.8* | -0.9 | 2.2 | 53.0*! | 5.7 | -9.2 | -26.8
O=c1c2ccccc2nc(/C=C/c2ccc(O)cc2)n1-c1ccccc1O | 3.4 | -2.8 | 38.7* | -4.0 | 6.2 | 3.0 | 12.7 | -16.8 | 7.4
CNC(=O)Oc1ccc2c(c1)C(=O)c1ccccc1CO2 | -3.3 | -2.4 | 100.3* | -0.8 | -1.8 | 0.3 | -13.9 | -47.0 | -5.2
CC(C)c1ccc(N2C(=O)CC(=O)NC2=O)cc1 | 6.6 | -5.4 | 36.6* | -0.7 | 19.9 | 9.9 | 15.1 | 3.0 | 3.6
Cc1ccccc1-n1c(O)c(/C=C2/C(c3ccccc3)=Nc3ccccc32)c(=O)[nH]c1=O | -3.8 | 0.9 | 41.2* | 1.8 | 6.3 | 2.8 | 35.2 | 10.2 | 25.4
COc1cc(/C=C2/C(=O)NC(=O)N(c3ccc(C)cc3)C2=O)cc(OC)c1OC | -0.3 | 1.6 | -0.5 | -2.3 | 6.7 | 1.4 | / | / | /
O=C(N/N=C/c1c(O)n(C2CCCCC2)c(=S)[nH]c1=O)c1ccccc1 | 7.9 | 2.7 | 46.0* | 5.0 | 1.1 | 2.8 | 49.5* | -1.7 | -14.8
O=c1[nH]c(=S)n(Cc2ccc(F)cc2)c(O)c1C=NCc1ccc2c(c1)OCO2 | 2.6 | 14.1 | 31.5* | -2.0 | -0.1 | -0.3 | -13.3 | -9.5 | -17.9
CC(C)CCNC(=O)c1cc(C(=O)c2cc(Br)ccc2O)cn(CCC(C)C)c1=O | 4.9 | 3.2 | 45.4* | -1.8 | 3.6 | 7.0 | -10.0 | -17.3 | -9.2
